A short description of assay [1]: inhibitors of TNFa-induced NFkB p65 translocation, primary screen, imaging, HUVEC, MLSMR starter and 10KST1 sets (AID 438;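 active means inhibition above 20% together with a positive visual image hit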;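 further: compound added about 3h40 before a 20 min TNFalpha stimulation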;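 on inhibition: signal is the nuclear over cytoplasmic p65 intensity ratio per well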). The conditions noted are these: HUVEC TNFa-induced p65 nuclear translocation; cell count: measured here: nuclei count (cytotoxicity indicator), at 2.08 µM; inhibition: at 2 µM, stronger effect = higher value, 0% TNFa-plus-vehicle, 100% no-TNFa wells.
Assay [2] is described as follows: endothelial E-selectin expression blockers – imaging, HUVEC, immunofluorescence, MLSMR starter and 10KST1 sets, primary screen (AID 487;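 active means visually confirmed hit in the image check and inhibition above 20%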;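 on inhibition: signal is fraction of cell area covered by stained E-selectin grains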;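 on nuclei count: 100% = median nuclei count of all wells on the same plate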). Conditions: HUVEC TNFalpha-induced E-selectin immunofluorescence imaging, at 2 µM; inhibition: stronger effect = higher value; nuclei count: measured here: cell number, toxicity.
The nature of assay [3]: Primary imaging screen for DUSP6 inhibitors that restore phospho-Erk in transfected HeLa cells, chemical complementation (AID 609;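 active means compounds giving at least 50% inhibition in the cell-based MKP-3 phosphatase rescue imaging test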;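 on inhibition: phospho-Erk level distribution per well compared with pooled transfected vehicle control wells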). Conditions: HeLa MKP-3 transfected, phospho-Erk imaging KS statistic, at 10 µM, cells stimulated with TPA for 15 min.
Assay [4] deals with Dual specificity protein phosphatase 6 (Homo sapiens) (UniProt Q16828). The assay is described as above. The conditions noted are these: HeLa MKP-3 transfected, phospho-Erk imaging KS statistic; at 10 µM; stronger effect = higher value; cells stimulated with TPA for 15 min.
For assay [5], the target named is Voltage-gated potassium channel subunit beta-2 (Rattus norvegicus) (UniProt P62483). Description: inhibitors of rat Kvbeta2 reductase activity – biochemical, NADPH fluorescence, primary screen (AID 622;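 active means fluorescence slope higher than the sample average by over 3 SD, cut at about -0.22 in these data, passing the limit was not always enough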;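 further: slope of raw intensity against log time taken from 70 to 1610 s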). Conditions: recombinant KvBeta, 4-cyanobenzaldehyde reduction, at 10 µM, stronger effect = higher value.
The target is the same in assay [6]. The assay can be described thus: enhancers of rat Kvbeta2 NADPH turnover – biochemical, NADPH fluorescence, primary screen (AID 623).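 Further: fluorescence intensity change per second fitted from 20 to 320 s.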 Conditions: Recombinant KvBeta, NADPH fluorescence decrease slope, 10 min; at 10 µM; stronger effect = lower value.
The target of assay [7] is Muscarinic acetylcholine receptor M4 (Homo sapiens) (UniProt P08173). Description: M4-linked GIRK flux change, two-sided – cell-based, HEK293 M4/GIRK, thallium flux, BTC-AM, M4 allosteric agonist project, primary screen (AID 625;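 active means fluorescence slope after compound addition differing from the mean of all tested samples at 99.7% confidence, mostly higher but some lower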;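 further: thallium influx through GIRK channels coupled to M4 in HEK293 cells with BTC-AM dye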). Conditions: at 10 µM, actives lie on both sides. The gist of the method:
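Material: M4/GIRK1/GIRK2 stable HEK293 cell line. Medium: pH 7.3 thallium assay buffer. Dosing: single compound concentration, 10 µM final. Schedule: 1 h dye loading, 2 min kinetic read. Measured by: kinetic fluorescence with BTC-AM dye. Read-out: post-addition slope, 15–24 s, of baseline-normalized fluorescence. Benchmarks: carbachol and DMSO controls.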

Assay [8] in a line: inhibitors of larval lipid processing in zebrafish, primary screen, whole organism, PED6 fluorescence, gall bladder and intestine (AID 686;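 active means a full or partial loss of lipid-probe fluorescence in the fish gall bladder, intestine or both, judged by eye; inactive means no fluorescence loss, or compound toxic to the fish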;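 further: larvae 5 to 7 days old with five fish per well; signal comes from phospholipase A2 cleavage of quenched PED6 carried via bile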). The conditions noted are these: Zebrafish larvae PED6 lipid processing, fluorescence scoring; screened at 20 µM (by protocol). The gist of the method: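 System: live zebrafish larvae aged 5-7 days, whole organism; measure: graded gall bladder and intestinal fluorescence inhibition per well; incubation: overnight exposure; reagent: ingested quenched lipid PED6 at 100 nM; signal: By-eye fluorescence microscopy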

The nature of assay [9]: loss of swimming-algae plug formation – whole organism, Chlamydomonas reinhardtii, WT vs cilia-less mutant, absorbance, 96-well, primary screen (AID 463189;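 active means inhibition at or above 50% relative to wild type and mutant plate controls; inactive means inhibition below 50%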;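 further: 0% = wild type cc124 cells in DMSO and 100% = ciliumless bld1 mutant cells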). Conditions: Chlamydomonas reinhardtii gravitaxis, OD600 absorbance, 2 days; at 10 µM; stronger effect = higher value.
[10] abbreviates: measured here: cell density z-score.
Setting [11] is: measured here: nuclear c-Myc green intensity z-score.
The mark [12] stands for this setting: measured here: nuclear pErk red intensity z-score, stronger effect = higher value.

Activity calls are given as the source filed them.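 How the source made its calls, unless noted: active means NADPH fluorescence slope more negative than the mean of all samples by about 3 SD, 99.7% confidence; inactive means the rest.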

Sequence of Voltage-gated potassium channel subunit beta-2 (Rattus norvegicus) (P62483 whole entry, looked up): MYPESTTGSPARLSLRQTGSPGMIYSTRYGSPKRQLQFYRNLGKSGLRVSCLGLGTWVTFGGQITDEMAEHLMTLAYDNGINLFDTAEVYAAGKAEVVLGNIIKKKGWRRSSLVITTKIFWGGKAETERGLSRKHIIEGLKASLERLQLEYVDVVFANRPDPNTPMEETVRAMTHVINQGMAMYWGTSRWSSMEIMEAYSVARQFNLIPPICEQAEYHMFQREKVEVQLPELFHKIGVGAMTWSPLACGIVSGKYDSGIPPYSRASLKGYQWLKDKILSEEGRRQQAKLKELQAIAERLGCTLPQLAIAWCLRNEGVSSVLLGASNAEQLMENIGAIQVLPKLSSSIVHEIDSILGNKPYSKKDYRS
Sequence of Dual specificity protein phosphatase 6 (Homo sapiens) (Q16828 whole entry, looked up): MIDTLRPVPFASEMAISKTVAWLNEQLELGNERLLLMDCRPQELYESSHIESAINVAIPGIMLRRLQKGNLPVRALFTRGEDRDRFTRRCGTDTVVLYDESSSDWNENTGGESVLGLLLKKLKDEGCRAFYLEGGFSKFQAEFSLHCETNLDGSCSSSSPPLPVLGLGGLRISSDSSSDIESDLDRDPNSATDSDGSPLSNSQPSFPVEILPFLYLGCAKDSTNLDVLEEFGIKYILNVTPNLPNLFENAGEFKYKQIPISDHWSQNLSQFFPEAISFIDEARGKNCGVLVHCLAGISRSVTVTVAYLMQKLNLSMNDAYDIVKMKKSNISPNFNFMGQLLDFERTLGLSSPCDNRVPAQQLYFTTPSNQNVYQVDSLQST
Sequence of Muscarinic acetylcholine receptor M4 (Homo sapiens) (P08173 whole entry, looked up): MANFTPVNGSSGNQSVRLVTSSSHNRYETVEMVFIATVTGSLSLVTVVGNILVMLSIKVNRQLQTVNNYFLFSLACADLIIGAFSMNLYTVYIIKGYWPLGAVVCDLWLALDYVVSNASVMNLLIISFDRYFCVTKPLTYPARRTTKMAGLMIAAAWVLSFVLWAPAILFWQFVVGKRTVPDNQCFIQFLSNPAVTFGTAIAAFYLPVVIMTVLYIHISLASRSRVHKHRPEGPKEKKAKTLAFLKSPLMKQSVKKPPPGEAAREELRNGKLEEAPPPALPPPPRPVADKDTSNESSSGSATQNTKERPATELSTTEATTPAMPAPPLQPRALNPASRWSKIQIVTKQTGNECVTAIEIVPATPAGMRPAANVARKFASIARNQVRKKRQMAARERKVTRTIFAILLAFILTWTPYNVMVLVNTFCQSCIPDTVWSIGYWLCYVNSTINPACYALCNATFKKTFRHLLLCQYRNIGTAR

The term inhibition denotes the drop in the measured response relative to a control, in per cent. Regarding `Cc1ccc(S(=O)(=O)N(CC(O)CN(C)C)c2ccccc2)cc1` (stereo unspecified), in [1], the cell count is 534. The inhibition was -13.1% (inactive) in assay [1], -98.3% (inactive) in assay [2], -6.59% (inactive) in assay [4] and 2.93% (inactive) in [9]. In assay [2], this compound showed a nuclei count of 180%. Moreover, the z-score was 0.563 in assay [3] (setting [10]), -0.408 in [3] (setting [11]) and -0.341 in [3] (setting [12]). Moreover, the fluorescence slope was -0.412 (inactive) in assay [5] and 0.00541 (inactive) in [7]. In addition, the NADPH fluorescence slope in assay [6] is -7e-05 (inactive). The call in assay [8] was inactive.
Turning to `CCOC(=O)NC(Nc1sc2c(c1C(=O)OC)CCN(C)C2)(C(F)(F)F)C(F)(F)F`, the cell count in assay [1] came out at 614. Moreover, the inhibition in assay [1] was 3.1% (inactive); in [2], -20.8% (inactive); in assay [4], 16.5% (inactive); in assay [9] it was 36.6% (inactive). In addition, the nuclei count in assay [2] stood at 89.6%. In addition, the z-score in assay [3] (setting [10]) was 0.751; in assay [3] (setting [11]), -0.407; in [3] (setting [12]) it was -0.601. Moreover, the results for the fluorescence slope in assay [5] and in assay [7] were -0.501 (inactive) and 0.00619 (inactive), respectively. For the same compound, the NADPH fluorescence slope in assay [6] is -3.3e-05 (inactive). In addition, in [8], the compound was called inactive.
For `CC(Sc1ccc2ccccc2n1)C(=O)O` (stereo unspecified), the cell count in assay [1] is 709. Besides, the inhibition was -5.5% (inactive) in assay [1], 23% (inactive) in assay [2], 7.21% (inactive) in assay [4] and -8.1% (inactive) in assay [9]. Further, the nuclei count in [2] was 185%. Also, the z-score is 0.12 in [3] (setting [10]), 0.234 in assay [3] (setting [11]) and -0.321 in assay [3] (setting [12]). In addition, the figures for the fluorescence slope in [5] and in assay [7] were -0.478 (inactive) and 0.00615 (inactive), respectively. Besides, the NADPH fluorescence slope in assay [6] is -9e-05 (inactive). Moreover, in [8], the result was inactive.
As to `O=C(O)C1[C@H]2C(=O)N(Cc3cccs3)C[C@]23C=C[C@H]1O3` (stereo partly specified), the cell count in assay [1] was 598. Also, the inhibition in assay [1] is -10.3% (inactive); in assay [2], -12.8% (inactive); in [4], 6.04% (inactive); in [9] it was -4.98% (inactive). Moreover, the nuclei count in assay [2] came to 189%. Also, the z-score is 0.152 in assay [3] (setting [10]), 1.12 in assay [3] (setting [11]) and -0.313 in [3] (setting [12]). Besides, the fluorescence slope is -0.481 (inactive) in [5] and 0.00643 (inactive) in [7]. In assay [6], the NADPH fluorescence slope was -8e-05 (inactive). Further, the call in assay [8] was inactive.
For the compound `Cn1c(=O)[nH]c(=O)c2c1nc(N1CCN(c3cccc(Cl)c3)CC1)n2CCCc1ccccc1`, the cell count in [1] turned out to be 620. Besides, the inhibition in [1] is -6% (inactive); in assay [2], -19.3% (inactive); in assay [4] it was 24% (inactive); in assay [9] it was -0.786% (inactive). This compound also came in with a nuclei count in assay [2] of 104%. Further, the results for the z-score in [3] (setting [10]), in [3] (setting [11]) and in assay [3] (setting [12]) were 0.751, -1.24 and -0.00216, respectively. Moreover, the fluorescence slope in [5] is -0.442 (inactive); in assay [7], 0.0083 (inactive). The NADPH fluorescence slope in [6] was -6.2e-05 (inactive). Further, in assay [8], the compound was classed as inactive.
For the compound `Cn1c(Cn2cnc(Cl)c2Cl)nc2ccccc21`, the cell count in [1] came out at 583. Also, the inhibition in assay [1] is 0.2% (inactive); in assay [2], -75.8% (inactive); in [4] it was 12.8% (inactive); in assay [9] it was 21.9% (inactive). In assay [2], this compound returned a nuclei count of 138%. In addition, the z-score in [3] (setting [10]) came out at 0.873; in assay [3] (setting [11]) it was 1.34; in assay [3] (setting [12]), 0.561. The fluorescence slope is -0.454 (inactive) in assay [5] and 0.00447 (inactive) in assay [7]. For the same compound, the NADPH fluorescence slope in assay [6] was -8.5e-05 (inactive). In assay [8], the compound was classed as inactive.
For `Cc1ccc(C(=O)NCC(C)(C)O)cc1`, the cell count in assay [1] is 554. The inhibition in assay [1] is -5.3% (inactive); in assay [2], -1.3% (inactive); in [4] it was -3.95% (inactive); in assay [9], -5.2% (inactive). The compound also yielded a nuclei count in assay [2] of 87.7%. For the same compound, the values for the z-score in assay [3] (setting [10]), in assay [3] (setting [11]) and in assay [3] (setting [12]) were -0.652, -0.297 and -0.959, respectively. Besides, the fluorescence slope in [5] is -0.473 (inactive); in assay [7], 0.00553 (inactive). Besides, the NADPH fluorescence slope in assay [6] was -8.2e-05 (inactive). Moreover, the result in assay [8] was inactive.

(Values after PubChem BioAssay.)
